Test results reported in ChEMBL document CHEMBL1152519, “Synthesis, structural activity-relationships, and biological evaluation of novel amide-based allosteric binding site antagonists in NR1A/NR2B N-methyl-D-aspartate receptors” (Bioorg Med Chem, 2009).

What was measured:
[1] = molecular target: Glutamate NMDA receptor; GRIN1/GRIN2B (Homo sapiens, UniProt Q05586+Q13224); assay: Antagonist activity at human recombinant NR1/NR2B receptor expressed in frog oocytes assessed as inhibition of glutamate/glycine-induced current by two electrode voltage clamp method; assay type: functional, cell-based, Oocyte
Sequence of Glutamate NMDA receptor; GRIN1/GRIN2B (Q13224 whole entry, other chains not shown): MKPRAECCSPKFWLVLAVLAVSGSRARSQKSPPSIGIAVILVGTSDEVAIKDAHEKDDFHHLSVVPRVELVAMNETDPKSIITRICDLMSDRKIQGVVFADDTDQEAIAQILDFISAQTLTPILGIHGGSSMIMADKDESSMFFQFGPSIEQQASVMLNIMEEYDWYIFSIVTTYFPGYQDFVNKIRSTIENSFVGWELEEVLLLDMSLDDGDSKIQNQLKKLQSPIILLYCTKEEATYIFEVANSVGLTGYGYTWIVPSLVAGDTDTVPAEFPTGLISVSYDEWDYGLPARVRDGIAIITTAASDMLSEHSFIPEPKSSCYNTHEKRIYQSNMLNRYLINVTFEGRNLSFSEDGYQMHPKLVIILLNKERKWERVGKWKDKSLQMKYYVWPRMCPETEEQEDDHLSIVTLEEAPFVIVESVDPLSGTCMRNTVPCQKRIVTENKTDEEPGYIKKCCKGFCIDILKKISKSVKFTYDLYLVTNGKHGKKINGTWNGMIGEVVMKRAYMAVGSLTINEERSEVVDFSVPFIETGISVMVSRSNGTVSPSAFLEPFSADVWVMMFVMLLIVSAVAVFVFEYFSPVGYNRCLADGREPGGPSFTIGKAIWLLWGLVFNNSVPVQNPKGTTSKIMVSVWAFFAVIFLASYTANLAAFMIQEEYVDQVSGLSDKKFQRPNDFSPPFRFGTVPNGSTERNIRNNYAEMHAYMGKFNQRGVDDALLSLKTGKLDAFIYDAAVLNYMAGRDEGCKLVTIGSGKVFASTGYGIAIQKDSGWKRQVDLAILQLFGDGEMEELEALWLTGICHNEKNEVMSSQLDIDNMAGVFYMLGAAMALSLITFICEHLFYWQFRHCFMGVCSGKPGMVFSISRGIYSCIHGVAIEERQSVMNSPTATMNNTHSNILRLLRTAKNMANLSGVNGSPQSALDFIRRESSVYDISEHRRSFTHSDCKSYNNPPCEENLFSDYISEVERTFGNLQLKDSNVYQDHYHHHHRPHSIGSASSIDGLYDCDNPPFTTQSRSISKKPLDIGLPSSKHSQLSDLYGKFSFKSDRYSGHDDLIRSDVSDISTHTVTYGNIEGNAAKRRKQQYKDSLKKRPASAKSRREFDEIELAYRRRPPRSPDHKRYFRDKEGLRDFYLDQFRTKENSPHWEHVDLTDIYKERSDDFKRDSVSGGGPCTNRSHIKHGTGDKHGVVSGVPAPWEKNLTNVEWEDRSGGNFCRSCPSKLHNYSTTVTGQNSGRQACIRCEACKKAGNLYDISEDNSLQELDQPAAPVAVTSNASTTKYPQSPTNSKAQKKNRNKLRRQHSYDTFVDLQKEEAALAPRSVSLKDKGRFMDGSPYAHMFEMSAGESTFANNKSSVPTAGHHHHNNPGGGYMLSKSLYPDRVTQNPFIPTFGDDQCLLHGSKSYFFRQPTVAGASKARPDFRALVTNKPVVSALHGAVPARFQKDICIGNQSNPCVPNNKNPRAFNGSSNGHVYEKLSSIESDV
How it was run: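 Human NR1/NR2B cRNA injected into Xenopus oocytes. Two-electrode voltage clamp at −40 mV, 23 °C, 2–7 d after injection. Glutamate/glycine (50–100 μM/30 μM) applied, then with 5–8 compound concentrations. Bath contains 10 μM EDTA; leak-corrected.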

[2] = molecular target: Glutamate receptor ionotropic, kainate 2 (Rattus norvegicus) (UniProt P42260); assay: Antagonist activity at rat recombinant GluR6 expressed in Xenopus laevis oocytes assessed as inhibition of concanavalin A/glutamate-induced current at 3 uM by two electrode voltage clamp method relative to control; assay type: functional, cell-based; conditions: Oocyte
Sequence of Glutamate receptor ionotropic, kainate 2 (Rattus norvegicus) (P42260 whole entry): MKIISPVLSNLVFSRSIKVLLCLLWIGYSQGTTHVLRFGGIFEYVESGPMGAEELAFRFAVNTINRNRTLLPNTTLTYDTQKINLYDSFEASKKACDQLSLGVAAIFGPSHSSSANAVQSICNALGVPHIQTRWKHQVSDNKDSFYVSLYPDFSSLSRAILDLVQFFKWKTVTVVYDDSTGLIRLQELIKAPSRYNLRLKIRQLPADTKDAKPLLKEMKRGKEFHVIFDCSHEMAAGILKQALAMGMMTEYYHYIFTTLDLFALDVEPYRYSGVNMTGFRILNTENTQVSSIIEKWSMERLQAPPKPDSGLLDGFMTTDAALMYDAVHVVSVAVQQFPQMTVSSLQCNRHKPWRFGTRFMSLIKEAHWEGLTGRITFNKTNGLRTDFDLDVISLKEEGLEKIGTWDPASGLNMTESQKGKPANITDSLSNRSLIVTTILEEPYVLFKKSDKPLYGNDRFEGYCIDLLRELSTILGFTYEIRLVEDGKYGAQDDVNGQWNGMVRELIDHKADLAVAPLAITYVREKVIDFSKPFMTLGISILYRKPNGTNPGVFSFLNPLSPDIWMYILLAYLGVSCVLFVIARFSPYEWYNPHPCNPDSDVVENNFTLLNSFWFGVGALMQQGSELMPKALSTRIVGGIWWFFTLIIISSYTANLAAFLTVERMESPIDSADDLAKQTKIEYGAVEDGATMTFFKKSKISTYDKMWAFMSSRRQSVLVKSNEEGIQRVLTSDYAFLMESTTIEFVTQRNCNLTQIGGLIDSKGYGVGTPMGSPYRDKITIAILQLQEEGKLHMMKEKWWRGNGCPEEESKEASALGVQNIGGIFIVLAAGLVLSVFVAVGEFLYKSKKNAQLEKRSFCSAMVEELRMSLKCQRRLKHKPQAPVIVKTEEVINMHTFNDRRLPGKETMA
How it was run: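 Oocytes expressing homomeric GluR6 (5–10 ng cRNA) pretreated 5 min with 10 μM concanavalin-A. Currents evoked by 100 μM glutamate at −40 mV, with or without 3 μM compound, and given as percent of control. Mean ± SEM of 4–10 oocytes; paired t-test.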

[3] = molecular target: Adrenergic receptor alpha-1 (Rattus norvegicus) (UniProt P15823+P23944+P43140); assay: Displacement of [3H]prazosin from alpha1 adrenergic receptor in Wistar rat brain membrane at 3 uM; assay type: cell membranes
How it was run: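 Wistar rat brain membranes. Percent displacement of 0.25 nM [3H]prazosin by 3 μM compound, run in duplicate.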

[4] = molecular target: Glutamate NMDA receptor; Grin1/Grin2b (Rattus norvegicus) (UniProt P35439+Q00960); assay: Antagonist activity at rat recombinant NR1/NR2B receptor expressed in Xenopus laevis oocytes assessed as inhibition of glutamate/glycine-induced current at 3 uM by two electrode voltage clamp method relative to control; assay type: functional, cell-based; conditions: Oocyte
How it was run: (§1)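 Xenopus oocytes injected with NR1-1a (3–5 ng) plus NR2A, 2B, 2C or 2D cRNA (7–10 ng), kept at 15 °C. Voltage clamp at −40 mV. Responses to 50 μM glutamate + 30 μM glycine with 3 μM compound, as % of response without compound. NR2A oocytes pre-loaded with 50 μM BAPTA-AM. Mean ± SEM, 4–10 oocytes; paired t-test.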

[5] = molecular target: Glutamate NMDA receptor; Grin1/Grin2a (Rattus norvegicus) (UniProt P35439+Q00959); assay: Antagonist activity at rat recombinant NR1/NR2A receptor expressed in Xenopus laevis oocytes assessed as inhibition of glutamate/glycine-induced current at 3 uM by two electrode voltage clamp method relative to control; assay type: functional, cell-based; conditions: Oocyte; how it was run: as §1
[6] = molecular target: Ionotropic glutamate receptor NMDA 1/2D (Rattus norvegicus) (UniProt P35439+Q62645); assay: Antagonist activity at rat recombinant NR1/NR2D receptor expressed in Xenopus laevis oocytes assessed as inhibition of glutamate/glycine-induced current at 3 uM by two electrode voltage clamp method relative to control; assay type: functional, cell-based; conditions: Oocyte; how it was run: as §1
[7] = molecular target: Glutamate NMDA receptor; Grin1/Grin2c (Rattus norvegicus) (UniProt P35439+Q00961); assay: Antagonist activity at rat recombinant NR1/NR2C receptor expressed in Xenopus laevis oocytes assessed as inhibition of glutamate/glycine-induced current at 3 uM by two electrode voltage clamp method relative to control; assay type: functional, cell-based; conditions: Oocyte; how it was run: as §1
[8] = molecular target: Glutamate receptor 1 (Rattus norvegicus) (UniProt P19490); assay: Antagonist activity at rat recombinant GluR1 expressed in Xenopus laevis oocytes assessed as inhibition of glutamate-induced current at 3 uM by two electrode voltage clamp method relative to control; assay type: functional, cell-based; conditions: Oocyte
How it was run: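 GluR1 homomers expressed from 5–10 ng cRNA in Xenopus oocytes. Clamped at −40 mV. Currents evoked by 100 μM glutamate with 3 μM compound, expressed as % of control without compound. Mean ± SEM, 4–10 oocytes; paired t-test.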

[9] = molecular target: T1, hERG (KCNH2) (Homo sapiens, UniProt Q12809); assay: Displacement of [3H]astemizole from human recombinant ERG expressed in HEK293 cells at 10 uM; assay type: cell-based; conditions: HEK293 cells expressing human recombinant ERG, probe [3H]astemizole, read-out: Activity
T1 sequence (Q12809 whole entry): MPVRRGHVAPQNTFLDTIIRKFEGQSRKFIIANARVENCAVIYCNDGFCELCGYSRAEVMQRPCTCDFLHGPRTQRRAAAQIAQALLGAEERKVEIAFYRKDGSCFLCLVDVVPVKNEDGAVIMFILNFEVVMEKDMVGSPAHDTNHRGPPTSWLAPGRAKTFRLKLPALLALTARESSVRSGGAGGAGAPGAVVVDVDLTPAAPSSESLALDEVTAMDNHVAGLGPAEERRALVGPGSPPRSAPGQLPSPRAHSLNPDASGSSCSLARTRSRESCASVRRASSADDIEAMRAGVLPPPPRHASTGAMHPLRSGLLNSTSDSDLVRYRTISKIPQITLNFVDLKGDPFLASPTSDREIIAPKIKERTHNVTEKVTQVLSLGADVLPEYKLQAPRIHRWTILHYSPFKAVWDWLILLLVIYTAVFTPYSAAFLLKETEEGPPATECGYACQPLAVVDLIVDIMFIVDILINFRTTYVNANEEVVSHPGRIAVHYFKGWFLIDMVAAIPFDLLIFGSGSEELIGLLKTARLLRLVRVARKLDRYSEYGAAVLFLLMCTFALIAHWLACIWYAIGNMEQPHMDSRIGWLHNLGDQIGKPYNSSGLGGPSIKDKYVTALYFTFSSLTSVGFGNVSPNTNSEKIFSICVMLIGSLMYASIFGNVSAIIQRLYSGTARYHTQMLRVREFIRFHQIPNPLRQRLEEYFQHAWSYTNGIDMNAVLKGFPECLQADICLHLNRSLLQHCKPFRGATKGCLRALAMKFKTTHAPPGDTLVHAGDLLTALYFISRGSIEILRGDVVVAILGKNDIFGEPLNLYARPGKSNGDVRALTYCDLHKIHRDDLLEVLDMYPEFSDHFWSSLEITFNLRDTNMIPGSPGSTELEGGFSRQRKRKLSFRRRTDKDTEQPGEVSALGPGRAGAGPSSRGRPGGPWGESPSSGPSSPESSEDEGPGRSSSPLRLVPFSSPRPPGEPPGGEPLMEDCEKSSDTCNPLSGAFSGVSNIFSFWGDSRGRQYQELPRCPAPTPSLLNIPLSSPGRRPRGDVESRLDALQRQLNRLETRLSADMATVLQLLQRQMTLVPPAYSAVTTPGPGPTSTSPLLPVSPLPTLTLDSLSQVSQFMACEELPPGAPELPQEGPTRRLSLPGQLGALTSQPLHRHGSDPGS

[10] = molecular target: Voltage-gated inwardly rectifying potassium channel KCNH2 (Homo sapiens, UniProt Q12809); assay: Displacement of [3H]astemizole from human recombinant ERG expressed in HEK293 cells; assay type: cell-based
Sequence of Voltage-gated inwardly rectifying potassium channel KCNH2 (Q12809 whole entry): as above

[11] = Selectivity ratio of IC50 for mouse NR1/NR2B receptor D101A mutant to IC50 for wild type rat NR1/NR2B receptor
[12] = test system: MDCK; assay: Apparent permeability from apical to basolateral side of MDR1-expressing MDCK cells at 5 uM after 2 hrs by LC-MS/MS analysis; assay type: ADME, cell-based, Canis lupus familiaris; conditions: dog
How it was run: (§2)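 MDR1-MDCK monolayers grown 7–11 days on Transwells. Compound at 5 μM in HBSS pH 7.4 (final DMSO ≤1%) added apically (A–B) or basally (B–A). Incubated 2 h at 37 °C; both compartments quantified by LC–MS/MS against a >4-point calibration. Papp given in ×10−6 cm/s; efflux ratio = B–A/A–B. Duplicates.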

[13] = test system: MDCK; assay: Efflux ratio of permeability from basolateral to apical over apical to basolateral side in MDR1-expressing MDCK cells at 5 uM after 2 hrs by LC-MS/MS analysis; assay type: ADME, cell-based, Canis lupus familiaris; conditions: dog
[14] = test system: MDCK; assay: Apparent permeability from basolateral to apical side of MDR1-expressing MDCK cells at 5 uM after 2 hrs by LC-MS/MS analysis; assay type: ADME, cell-based, Canis lupus familiaris; conditions: dog; how it was run: as §2
[15] = molecular target: Glutamate receptor ionotropic, NMDA 2B (Rattus norvegicus, UniProt Q00960); assay: Displacement of [3H]ifenprodil form NR2B receptor in Wistar rat cerebral cortex membrane; assay type: tissue-based
[16] = molecular target: T1, hERG (KCNH2); assay: Displacement of [3H]astemizole from human recombinant ERG expressed in HEK293 cells at 3 uM; assay type: cell-based; conditions: HEK293 cells expressing human recombinant ERG, probe [3H]astemizole, read-out: Activity
How it was run: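 Membranes from HEK293 cells expressing human hERG. Ligand 1.5 nM [3H]-astemizole; displacement at a single test-compound concentration, run in duplicate.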

Structure (SMILES) | IC50 [1] | % response [2] | Activity [3] | % response [4] | % response [5] | % response [6] | % response [7] | % response [8] | inhibition at 10 µM [9] | Ki [10] | Ratio IC50 [11] | Papp [12] | Ratio [13] | Papp [14] | Ki [15] | inhibition at 3 µM [16]
CS(=O)(=O)Nc1ccc(CCC(=O)NCCNc2ccc(Cl)c(Cl)c2)cc1 | 65 nM | 98% | 1% | 14% | 99% | 84% |  |  |  |  |  |  |  |  |  | 
CS(=O)(=O)Nc1ccc(OCC(=O)NCCCNc2ccc(Cl)c(Cl)c2)cc1 | 193 nM | 90% |  | 12% | 106% | 100% | 97% | 103% |  |  |  |  |  |  |  | 
CS(=O)(=O)Nc1ccc(OCC(=O)NC/C=C/c2ccc(Cl)c(Cl)c2)cc1 | 72 nM | 94% | 22% | 14% | 100% | 97% | 95% | 101% | 74% |  |  |  |  |  |  | 
CS(=O)(=O)Nc1ccc(CCC(=O)N2CCN(c3ccc(Cl)c(Cl)c3)CC2)cc1 | 3600 nM | 101% |  | 48% | 103% | 97% | 100% | 104% |  |  |  |  |  |  |  | 
CS(=O)(=O)Nc1ccc(CCC(=O)NNC(=S)Nc2ccc(Cl)c(Cl)c2)cc1 | 270 nM | 96% |  | 12% | 104% | 92% | 94% | 100% | 13% |  |  |  |  |  |  | 
CS(=O)(=O)Nc1ccc(CCCN2CCN(c3ccc(Cl)c(Cl)c3)C2=O)cc1 | 637 nM | 99% |  | 17% | 96% | 91% | 97% | 100% | 81% |  |  |  |  |  |  | 
CS(=O)(=O)Nc1ccc(OCCNCC(=O)Nc2ccc(Cl)c(Cl)c2)cc1 | 1110 nM | 98% | 21% | 21% | 108% | 95% | 94% | 97% | 67% |  |  |  |  |  |  | 
CS(=O)(=O)Nc1ccc(CCC(=O)NN2C(=O)c3cc(Cl)c(Cl)cc3C2=O)cc1 | 41800 nM | 100% |  | 90% | 101% | 93% | 102% | 98% |  |  |  |  |  |  |  | 
CS(=O)(=O)Nc1ccc(OCCNCCNc2ccc(Cl)c(Cl)c2)cc1 | 39 nM | 98% | 49% | 17% | 91% | 100% | 100% | 101% | 97% | 300 nM |  |  |  |  |  | 
CS(=O)(=O)Nc1ccc(OCC(=O)NCCSc2ccc(Cl)c(Cl)c2)cc1 | 362 nM | 94% | 5% | 21% | 96% | 96% | 95% | 101% | 75% |  |  |  |  |  |  | 
CS(=O)(=O)Nc1ccc(CCC(=O)NNC(=O)Nc2ccc(Cl)c(Cl)c2)cc1 | 28 nM | 99% | 5% | 6% | 101% | 91% | 96% | 100% | 3% |  | 51 |  |  |  |  | 
CS(=O)(=O)Nc1ccc(OCCN2CCN(c3ccc(Cl)c(Cl)c3)C2=O)cc1 | 730 nM | 103% | 23% | 20% | 105% | 98% | 98% | 98% | 71% |  |  | 12.9 ×10⁻⁶ cm/s | 3.1 | 40.2 ×10⁻⁶ cm/s | 300 nM | 
CS(=O)(=O)Nc1ccc(OCC(=O)N2CCN(c3ccc(Cl)c(Cl)c3)CC2)cc1 | 166 nM | 101% | 90% | 18% | 89% | 106% | 94% | 101% | 93% |  |  | 4.76 ×10⁻⁶ cm/s |  | 42.4 ×10⁻⁶ cm/s | 817 nM | 
CS(=O)(=O)Nc1ccc(CCC(=O)NCCCNc2ccc(Cl)c(Cl)c2)cc1 | 750 nM | 98% | 19% | 12% | 96% | 96% | 90% | 100% | 83% |  |  |  |  |  |  | 
CS(=O)(=O)Nc1ccc(CCC(=O)NNC(=O)c2ccc(Cl)c(Cl)c2)cc1 | 521 nM | 97% |  | 21% | 102% | 96% | 97% | 100% |  |  |  |  |  |  |  | 
CS(=O)(=O)Nc1ccc(CCC(=O)NNCCc2ccc(Cl)c(Cl)c2)cc1 | 4810 nM | 98% |  | 44% | 106% | 95% | 97% | 100% |  |  |  |  |  |  |  | 
CS(=O)(=O)Nc1ccc(CCCNCCNc2ccc(Cl)c(Cl)c2)cc1 | 19 nM | 99% | 52% | 21% | 89% | 91% | 104% | 102% | > 98% | 14 nM |  |  |  |  |  | 
CS(=O)(=O)Nc1ccc(CCC(=O)NC/C=C/c2ccc(Cl)c(Cl)c2)cc1 | 50 nM | 100% | 16% | 18% | 99% | 88% | 95% | 104% |  | 3000 nM |  |  |  |  |  | 47%
CS(=O)(=O)Nc1ccc(CCCC(=O)NCCc2ccc(Cl)c(Cl)c2)cc1 | 1860 nM | 100% |  | 62% | 99% | 89% | 102% | 102% |  |  |  |  |  |  |  | 
CS(=O)(=O)Nc1ccc(OCC(=O)NCCOc2ccc(Cl)c(Cl)c2)cc1 | 380 nM | 100% | 11% | 21% | 97% | 92% | 96% | 100% | 42% |  |  |  |  |  |  | 
CS(=O)(=O)Nc1ccc(OCC(=O)NCCCc2ccc(Cl)c(Cl)c2)cc1 | 64 nM | 102% |  | 15% | 99% | 79% | 96% | 100% | < 1% |  |  |  |  |  |  | 
